Mot1-301 SUMO = yeast Mot1-301 growth rescue at high temperature, primary screen, SUMOylation pathway inhibitor project, S. cerevisiae, ATP luminescence, 38.5C; hit rate 1% among 320,000; S. cerevisiae Mot1-301 growth rescue; percent above DMSO median, 100 means doubled; growth rescue, % at 18.8 µM; AID 2716, 2010;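 active = every valid replicate shows activation above 250% relative to neutral control wells; inactive = the rest, any valid replicate at or below 250%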;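 note: OY570 slx delta 5 strain wells were the positive control but not used for scaling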
Yeast superoxide = reduction of superoxide in aged yeast, primary screen, HTS. S. cerevisiae aged cells, superoxide DHE fluorescence; active compounds read low. superoxide response (% of plate mean), % at 10 µM. hit rate 0.18% among 330,000;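 active = superoxide response under a set limit, about three screen SD below normal, cut at about 65% in these data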;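 note: yeast aged for seven days with compound at 30 °C before DHE staining; 100% = average MFI of all compound-treated wells on the plate with controls excluded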
rRNA inh HTS = reduced GFP signal of wild-type E. coli, primary screen, bacterial rRNA inhibitor project, GFP/RFP fluorescence, OD600, single point; hit rate 1.6% among 350,000; AID 720706, 2013; E. coli WT GFP vs humanized-ribosome RFP mutants, 24 h; active compounds read low; DMSO median 0, no signal -100; GFP signal change (wild-type ribosome), % (test concentration not listed);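 active = significant combined selectivity score with lowered wild-type GFP, culture density cut under 30%, mutant RFP and density less affected; inactive = any of these conditions unmet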
Cneo AK release = Cryptococcus neoformans cell lysis inducers, primary screen, AK release luminescence, single concentration; C. neoformans lysis, adenylate kinase release luminescence, 4 h; normalised: neutral wells 0, clomiphene wells 100; lysis activity, % at 15 µM; hit rate 0.2% among 360,000; AID 651654, 2012;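 active = mean lysis activity across replicates of at least 80%, whatever share of replicates individually reach that level; inactive = mean lysis activity below 80%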
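Schedule: static 4 h at 37 °C with compound, 1 h detection; system: C. neoformans cells; benchmarks: Clomiphene as positive control; buffer or medium: fresh YPD medium; measure: luminescence rise reflecting yeast cell lysis; measured by: luminescent adenylate kinase detection reagent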
PglD inh = C. jejuni PglD acetyltransferase inhibitors, primary screen, biochemical, DTNB colorimetric, single point. inhibition, % at 12.5 µM. UDP-N-acetylbacillosamine N-acetyltransferase PglD (Campylobacter jejuni). purified PglD enzyme, DTNB colorimetric CoA detection. hit rate 0.098% among 360,000; in the data active = inhibition above about 16%, passing the limit was not always enough
Numbers without * were called inactive. This is a sample that favours compounds with a hit; in the whole collection about 2.2% have one here.

`Cc1onc(-c2c(Cl)cccc2Cl)c1-c1nc2cc(Cl)ccc2c(=O)o1` gave rRNA inh HTS -33.8*, Cneo AK release -1.9 and PglD inh 4.9.
Cc1cc(/C=C(\C#N)C(=O)NCCc2c[nH]c3ccccc23)c(C)n1C was read as Mot1-301 SUMO 6.0, Yeast superoxide 89.1 and rRNA inh HTS -38.5*.
`O=C(Nc1cccc(-c2nc3ccccc3c(=O)o2)c1)c1ccccc1` gave Mot1-301 SUMO -1.9, Yeast superoxide 115.5 and rRNA inh HTS -20.1*.
For COc1ccc(-c2cc(C(F)(F)F)nc(S(C)(=O)=O)n2)cc1 the results were Mot1-301 SUMO 589.5* and Yeast superoxide 93.2.
Screening Cc1noc(C)c1NC(=O)N(C)C[C@@H]1Oc2ccc(NS(=O)(=O)c3cn(C)cn3)cc2CC(=O)N([C@H](C)CO)C[C@H]1C returned rRNA inh HTS 2.4, Cneo AK release 103.3* and PglD inh 2.7.
Cc1cccc(NC(=O)c2n[nH]c([N+](=O)[O-])c2Br)c1C was read as Mot1-301 SUMO 79.6, Yeast superoxide 119.3, rRNA inh HTS -29.0*, Cneo AK release -2.0 and PglD inh -4.6.
`S=C(NCCc1ccccn1)Nc1cc(Cl)cc(Cl)c1` gave Mot1-301 SUMO 18.5, Yeast superoxide 107.7 and rRNA inh HTS -31.9*.
For Cc1ccc(S(=O)(=O)N(C)C[C@H]2Oc3c(NC(=O)C4CCCCC4)cccc3C(=O)N([C@@H](C)CO)C[C@@H]2C)cc1 the results were rRNA inh HTS -4.2, Cneo AK release 64.1 and PglD inh 12.3.
Screening Cc1ccc(C#N)c(SCc2ccccc2F)n1 returned Mot1-301 SUMO 13.3, Yeast superoxide 97.8, rRNA inh HTS -25.4*, Cneo AK release -3.4 and PglD inh -4.3.
For C=C(C)CNC(=S)N/N=C1\CCCCc2ccccc21 the results were Mot1-301 SUMO 311.3*, Yeast superoxide 112.1, rRNA inh HTS -41.0, Cneo AK release 7.7 and PglD inh -1.1.
`CCn1c(=O)c([N+](=O)[O-])c(N2CCOCC2)c2ccccc21` gave Mot1-301 SUMO -0.2 and Yeast superoxide 113.5.
Screening C[C@@H]1CN([C@@H](C)CO)C(=O)c2cc(NC(=O)CCC(F)(F)F)ccc2O[C@H]1CN(C)Cc1ccc(Oc2ccccc2)cc1 returned rRNA inh HTS -1.6, Cneo AK release 1.7 and PglD inh 0.1.
`Cn1cnc(S(=O)(=O)N2C[C@H](O)COC[C@@H]3O[C@H](CC(=O)N4CCN(c5ccccc5)CC4)CC[C@H]32)c1` gave rRNA inh HTS 1.7, Cneo AK release -0.7 and PglD inh 0.2.
For O=C(COC(=O)c1ccccc1C(=O)c1ccccc1)NCc1ccc(F)cc1 the results were Mot1-301 SUMO 336.8*, Yeast superoxide 87.3, rRNA inh HTS -16.4, Cneo AK release -3.1 and PglD inh 7.3.
Cc1cc(SCc2ccc(Cl)cc2Cl)nc(=O)[nH]1 was read as Mot1-301 SUMO 11.0, Yeast superoxide 94.4, rRNA inh HTS -30.7*, Cneo AK release 1.2 and PglD inh -1.0.
`COc1cc(OC)c2c(c1O)OC(c1ccccc1)CC2=O` (stereo not given) gave Mot1-301 SUMO 696.3*, Yeast superoxide 114.0, rRNA inh HTS 5.2, Cneo AK release -0.1 and PglD inh -6.2.
O=[N+]([O-])c1cc(Br)cc(C=Nc2ccc3c(c2)OCO3)c1O was read as Mot1-301 SUMO -31.0, Yeast superoxide 100.8, rRNA inh HTS -30.0*, Cneo AK release -4.9 and PglD inh -4.0.
For COc1ccc(CCNc2nc3ccccc3n3nnnc23)cc1OC the results were Mot1-301 SUMO 4.6, Yeast superoxide 92.9, rRNA inh HTS 9.0, Cneo AK release -1.1 and PglD inh 0.6.
Screening Cc1cccc(NC(=O)Nc2ccccc2)n1 returned Mot1-301 SUMO 8.7, Yeast superoxide 91.2, rRNA inh HTS -2.5, Cneo AK release -5.4 and PglD inh -3.2.
